{"source": "ChEMBL document CHEMBL1138272", "about": "“Synthesis, characterization, and receptor interaction profiles of enantiomeric bile acids” (J Med Chem, 2007)", "key": {"Caco-2 [1]": {"test_system": "Caco-2", "assay": "Activation of IBABP gene expression in human Caco-2 cells at 25 uM after 6 days by RT-PCR", "format": "functional, cell-based", "summary_of_the_method": "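Caco-2 cells grown in high-glucose DMEM/15% heat-inactivated FBS, medium changed every 3 days; 23 days post-confluence treated with ligands in DMEM with 15% charcoal-stripped FBS for 6 days. SYBR green real-time QPCR, ΔΔCt normalized to cyclophilin, fold vs vehicle; N = 2.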"}, "Huh-7 [2]": {"test_system": "Huh-7", "assay": "Activation of SHP gene expression in human Huh7 cells at 20 uM after 18 hrs by RT-PCR", "format": "functional, cell-based", "summary_of_the_method": "(§1)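 Huh7 cells seeded 2 × 10^5/well in high-glucose DMEM/10% FBS; next day ligands added in low-glucose DMEM with 5% charcoal-stripped FBS, 18 h. RNA harvested, SYBR green real-time QPCR, ΔΔCt normalized to cyclophilin, fold vs vehicle; N = 3, mean ± SD.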"}, "[3]": {"target": "T1, Nuclear receptor subfamily 1 group I member 2 (Homo sapiens, UniProt O75469)", "T1 sequence (O75469 whole entry)": "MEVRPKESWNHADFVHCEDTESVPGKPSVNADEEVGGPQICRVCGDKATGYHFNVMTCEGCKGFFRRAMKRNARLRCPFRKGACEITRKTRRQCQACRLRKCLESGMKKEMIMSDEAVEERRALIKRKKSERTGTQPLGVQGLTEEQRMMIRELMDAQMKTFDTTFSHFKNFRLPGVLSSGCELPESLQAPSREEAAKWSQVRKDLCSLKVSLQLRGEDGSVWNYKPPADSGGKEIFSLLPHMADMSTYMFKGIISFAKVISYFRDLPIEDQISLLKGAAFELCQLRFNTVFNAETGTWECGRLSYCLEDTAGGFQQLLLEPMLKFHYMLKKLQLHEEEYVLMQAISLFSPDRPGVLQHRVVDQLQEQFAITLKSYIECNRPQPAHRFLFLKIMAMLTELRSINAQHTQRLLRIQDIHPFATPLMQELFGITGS", "assay": "Activation of human PXR expressed in HEK293 cells at 20 uM by GAL4 activation assay relative to control", "format": "cell-based", "conditions": "hek293, 20 µM", "summary_of_the_method": "(§2)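 HEK293 cells in DMEM/10% super-stripped FBS, 4.0 × 10^4/well, calcium-phosphate transfected with UAS-luciferase (50 ng), GAL4-hFXR or GAL4-hPXR LBD fusion (15 ng), β-galactosidase (10 ng); ligands (5, 20, 50 µM) added 6-8 h later in delipidated medium, harvested 14-16 h later. Luciferase normalized to β-gal, fold over ethanol vehicle; triplicates.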"}, "[4]": {"target": "T1, Nuclear receptor subfamily 1 group I member 2", "assay": "Activation of human PXR expressed in HEK293 cells at 50 uM by GAL4 activation assay relative to control", "format": "cell-based", "conditions": "hek293, 50 µM", "summary_of_the_method": "as §2"}, "[5]": {"target": "T2, Bile acid receptor (Homo sapiens) (UniProt Q96RI1)", "T2 sequence (whole entry)": "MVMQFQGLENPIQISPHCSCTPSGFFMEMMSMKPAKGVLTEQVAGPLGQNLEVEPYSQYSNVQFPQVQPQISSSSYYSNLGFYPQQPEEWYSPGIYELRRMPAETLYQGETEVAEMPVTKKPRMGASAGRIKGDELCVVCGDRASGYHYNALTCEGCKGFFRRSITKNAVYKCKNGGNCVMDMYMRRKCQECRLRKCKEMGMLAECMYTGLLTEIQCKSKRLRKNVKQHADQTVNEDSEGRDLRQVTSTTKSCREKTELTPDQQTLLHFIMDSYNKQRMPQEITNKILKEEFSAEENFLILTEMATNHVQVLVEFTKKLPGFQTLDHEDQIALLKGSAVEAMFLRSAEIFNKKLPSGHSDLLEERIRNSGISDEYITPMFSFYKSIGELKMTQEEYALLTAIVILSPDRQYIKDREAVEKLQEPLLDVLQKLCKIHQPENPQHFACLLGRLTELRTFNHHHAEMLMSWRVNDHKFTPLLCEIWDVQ", "assay": "Activation of human FXR expressed in HEK293 cells by GAL4 activation assay", "format": "cell-based", "summary_of_the_method": "as §2"}, "[6]": {"target": "T2, Bile acid receptor (Homo sapiens)", "assay": "Activation of human FXR at 50 uM by FXRE TK-luciferase reporter gene assay relative to control", "summary_of_the_method": "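HEK293 cells calcium-phosphate cotransfected with full-length hFXR and hRXRα (15 ng each) plus FXREx3-TK-luc reporter (three copies of mouse IBABP IR-1) and β-galactosidase; bile acids 50 µM added in delipidated medium 6-8 h later, harvested 14-16 h later; luciferase normalized to β-gal; N = 3.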"}, "Huh-7 [7]": {"test_system": "Huh-7", "assay": "Activation of BSEP gene expression in human Huh7 cells at 20 uM after 18 hrs by RT-PCR", "format": "functional, cell-based", "summary_of_the_method": "as §1"}, "HepG2 [8]": {"test_system": "HepG2", "assay": "Decrease in CYP7A1 gene expression in human HepG2 cells at 25 uM after 18 hrs by RT-PCR", "format": "functional, cell-based", "summary_of_the_method": "(§3)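 HepG2 cells seeded 3 × 10^5/well in M199 with 10% FBS and 25 mM HEPES; after 24 h, medium replaced with ligand-containing medium, 18 h. Total RNA isolated; real-time QPCR with SYBR green (12.5 ng cDNA, 150 nM primers); ΔΔCt method normalized to cyclophilin, fold change vs vehicle-treated cells; N = 3, mean ± SD.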"}, "HepG2 [9]": {"test_system": "HepG2", "assay": "Activation of SHP gene expression in human HepG2 cells at 10 uM after 18 hrs by RT-PCR", "format": "functional, cell-based", "summary_of_the_method": "as §3"}, "[10]": {"target": "T3, G-protein coupled bile acid receptor 1 (Homo sapiens) (UniProt Q8TDU6)", "T3 sequence (whole entry)": "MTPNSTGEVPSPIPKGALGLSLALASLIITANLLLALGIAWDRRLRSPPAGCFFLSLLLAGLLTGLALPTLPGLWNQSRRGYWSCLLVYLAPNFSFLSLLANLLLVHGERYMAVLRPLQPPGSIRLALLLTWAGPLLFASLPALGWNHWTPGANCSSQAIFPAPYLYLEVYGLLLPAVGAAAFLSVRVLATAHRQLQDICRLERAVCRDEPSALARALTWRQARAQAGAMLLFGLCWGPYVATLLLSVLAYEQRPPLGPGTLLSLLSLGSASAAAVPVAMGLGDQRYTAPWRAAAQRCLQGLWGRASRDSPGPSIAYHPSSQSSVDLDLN", "assay": "Activation of TGR5 expressed in HEK293 cells assessed as elevation of cAMP production at 100 uM relative to control", "format": "functional, cell-based", "summary_of_the_method": "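HEK293 seeded 0.5 × 10^6 cells/well and transfected 24 h later with TGR5 vector or empty vector. After 2 days, cells were exposed 30 min at 37 °C in fresh medium with 0.2 mM IBMX. Intracellular cAMP was measured by kit after lysis and expressed over vehicle; N = 2.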"}, "HepG2 [11]": {"test_system": "HepG2", "assay": "Decrease in CYP7A1 gene expression in human HepG2 cells at 1 uM after 18 hrs by RT-PCR", "format": "functional, cell-based", "summary_of_the_method": "(§4)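 HepG2 seeded 3 × 10^5 cells/well in M199 with 10% FBS, penicillin/streptomycin and 25 mM HEPES. After 24 h, medium was replaced with ligand-containing medium for 18 h. Total RNA was isolated and analysed by SYBR green real-time QPCR (12.5 ng cDNA, 150 nM primers). Values were derived by ΔΔCt against cyclophilin, as fold over vehicle; N = 3.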"}, "Huh-7 [12]": {"test_system": "Huh-7", "assay": "Activation of SHP gene expression in human Huh7 cells at 1 uM after 18 hrs by RT-PCR", "format": "functional, cell-based", "summary_of_the_method": "(§5)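 Huh7 seeded 2 × 10^5 cells/well in high-glucose DMEM with 10% FBS. Next day, ligands were added in low-glucose DMEM with 5% charcoal-stripped FBS for 18 h. RNA was read by SYBR green real-time QPCR, ΔΔCt normalised to cyclophilin, and expressed as fold over vehicle; N = 3.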"}, "Caco-2 [13]": {"test_system": "Caco-2", "assay": "Activation of IBABP gene expression in human Caco-2 cells at 1 uM after 6 days by RT-PCR", "format": "functional, cell-based", "summary_of_the_method": "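Caco-2 grown in high-glucose DMEM with 15% heat-inactivated FBS, medium changed every 3 days. Treated 23 days postconfluence for 6 days in medium with 15% charcoal-stripped heat-inactivated FBS. RNA was read by SYBR green real-time QPCR, ΔΔCt normalised to cyclophilin, and expressed relative to vehicle; N = 2.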"}, "HepG2 [14]": {"test_system": "HepG2", "assay": "Activation of BSEP gene expression in human HepG2 cells at 1 uM after 18 hrs by RT-PCR", "format": "functional, cell-based", "summary_of_the_method": "as §4"}, "Huh-7 [15]": {"test_system": "Huh-7", "assay": "Activation of BSEP gene expression in human Huh7 cells at 1 uM after 18 hrs by RT-PCR", "format": "functional, cell-based", "summary_of_the_method": "as §5"}, "HepG2 [16]": {"test_system": "HepG2", "assay": "Activation of SHP gene expression in human HepG2 cells at 25 uM after 18 hrs by RT-PCR", "format": "functional, cell-based", "summary_of_the_method": "as §3"}, "HepG2 [17]": {"test_system": "HepG2", "assay": "Activation of BSEP gene expression in human HepG2 cells at 25 uM after 18 hrs by RT-PCR", "format": "functional, cell-based", "summary_of_the_method": "as §3"}}, "note": "The source made the active and inactive calls. The calls are words filed in the database; no cut-off is given here.", "data": [{"smiles": "C[C@H](CCC(=O)O)[C@H]1CC[C@H]2[C@@H]3CC[C@@H]4C[C@H](O)CC[C@]4(C)[C@H]3CC[C@]12C", "note": "[LITHOCHOLIC ACID]", "values": [{"measurement": "Activity", "setting": "Caco-2 [1]", "result": "inactive"}, {"measurement": "Activity", "setting": "Huh-7 [2]", "result": "Active"}, {"measurement": "Activity", "setting": "[3]", "result": "Active"}, {"measurement": "Activity", "setting": "[4]", "result": "Active"}, {"measurement": "Activity", "setting": "[5]", "result": "Dose-dependent effect"}, {"measurement": "Activity", "setting": "[6]", "result": "Active"}, {"measurement": "Activity", "setting": "Huh-7 [7]", "result": "Active"}]}, {"smiles": "C[C@H](CCC(=O)O)[C@H]1CC[C@H]2[C@@H]3[C@@H](O)C[C@@H]4C[C@H](O)CC[C@]4(C)[C@H]3CC[C@]12C", "values": [{"measurement": "Activity", "setting": "Caco-2 [1]", "result": "inactive"}, {"measurement": "Activity", "setting": "HepG2 [8]", "result": "Active"}]}, {"smiles": "C[C@@H](CCC(=O)O)[C@@H]1CC[C@H]2[C@@H]3CC[C@H]4C[C@@H](O)CC[C@@]4(C)[C@H]3CC[C@]21C", "values": [{"measurement": "Activity", "setting": "Caco-2 [1]", "result": "inactive"}, {"measurement": "Activity", "setting": "Huh-7 [2]", "result": "Active"}, {"measurement": "Activity", "setting": "[3]", "result": "Active"}, {"measurement": "Activity", "setting": "[4]", "result": "Active"}, {"measurement": "Activity", "setting": "[5]", "result": "Dose-dependent effect"}, {"measurement": "Activity", "setting": "HepG2 [9]", "result": "Active"}, {"measurement": "Activity", "setting": "Huh-7 [7]", "result": "Active"}]}, {"smiles": "C=C[C@@]1(C)CC(=O)[C@]2(O)[C@@]3(C)[C@@H](O)CCC(C)(C)[C@@H]3[C@H](O)[C@H](OC(C)=O)[C@@]2(C)O1", "values": [{"measurement": "Fold change", "setting": "[10]", "result": 16.5}]}, {"smiles": "CC(C)c1onc(-c2c(Cl)cccc2Cl)c1COc1ccc(/C=C/c2cccc(C(=O)O)c2)c(Cl)c1", "values": [{"measurement": "Activity", "setting": "HepG2 [11]", "result": "Active"}, {"measurement": "Activity", "setting": "Huh-7 [12]", "result": "Active"}, {"measurement": "Activity", "setting": "Caco-2 [13]", "result": "Active"}, {"measurement": "Activity", "setting": "HepG2 [14]", "result": "Active"}, {"measurement": "Activity", "setting": "Huh-7 [15]", "result": "Active"}]}, {"smiles": "C[C@H](CCC(=O)O)[C@H]1CC[C@H]2[C@@H]3[C@H](O)C[C@@H]4C[C@H](O)CC[C@]4(C)[C@H]3CC[C@]12C", "note": "[CHENODIOL]", "values": [{"measurement": "Activity", "setting": "Caco-2 [1]", "result": "Active"}, {"measurement": "Activity", "setting": "HepG2 [16]", "result": "Active"}, {"measurement": "Activity", "setting": "Huh-7 [2]", "result": "Active"}, {"measurement": "Activity", "setting": "[3]", "result": "Active"}, {"measurement": "Activity", "setting": "HepG2 [8]", "result": "Active"}, {"measurement": "Activity", "setting": "[4]", "result": "Active"}, {"measurement": "Activity", "setting": "Huh-7 [7]", "result": "Active"}, {"measurement": "Activity", "setting": "HepG2 [17]", "result": "Active"}]}]}
